≈ marks a conversion by molar mass, not a printed value. Where “and” joins values, the source holds several entries; their conditions need not be identical. Identical values can stand only once. Like-named read-outs stand apart in the source and are kept apart here.
Tests used:
[1] = Desorption kinetics of bisphenols from bisphenol-attached PVC microplastics; type: physicochemical
Outline: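 Bisphenol-loaded PVC from the adsorption step was placed in water or simulated intestinal fluid (NaCl 0.12 M, Na2CO3 0.02 M, sodium taurocholate 15.5 mM) in sealed 1 L glass bottles. Bottles were agitated rotationally at 200 rpm in an oil bath. Bisphenol was measured in filtered supernatant at intervals from 0 to 75 h. Run in triplicate.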

[2] = test system: human breast adenocarcinoma cells, MCF-7; test: cells; type: cell-based; conditions: for Cytotoxicity (proliferation reduction), MCF-7: high concentration (2 mg L^−1)
[3] = Desorption isotherms; type: physicochemical
[4] = test system: grass carp hepatocyte cell line, L8824; test: cells; type: cell-based; conditions: for IC50: Hepatocyte, 72 h; for Cytotoxicity (proliferation reduction), L8824: high concentration (2 mg L^−1)
[5] = Physicochemical properties of the five bisphenols; conditions: calculated from log Kow and pKa
[6] = Adsorption of bisphenols onto PVC microplastics; type: physicochemical; conditions: 1.5 g PVC microplastics in 1 L, 48 h, room temperature
Outline: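 Each bisphenol was dissolved in ethanol, then diluted in a 1 L glass bottle to initial concentrations of 0 to 1.0 mg L-1. PVC microplastics were added, and bottles were shaken at 200 rpm until adsorption equilibrium. Supernatants were filtered through a glass microfiber filter before bisphenol quantification. Run in triplicate.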

[7] = water, ref Wu et al.^3; cited from earlier work
[8] = calculated for concentration desorbed in warm-I
[9] = calculated for concentration desorbed in water

SMILES	Fslow, slow fraction ([1]; cold-I, pH 7.5, 291 K)	Fvs, very slow fraction ([1]; cold-I, pH 7.5, 291 K)	krap, rapid desorption rate constant ([1]; cold-I, pH 7.5, 291 K)	kslow, slow desorption rate constant ([1]; cold-I, pH 7.5, 291 K)	kvs, very slow desorption rate constant ([1]; cold-I, pH 7.5, 291 K)	Fslow, slow fraction ([1]; warm-I, pH 6.5, 311 K)	Fvs, very slow fraction ([1]; warm-I, pH 6.5, 311 K)	krap, rapid desorption rate constant ([1]; warm-I, pH 6.5, 311 K)	kslow, slow desorption rate constant ([1]; warm-I, pH 6.5, 311 K)	kvs, very slow desorption rate constant ([1]; warm-I, pH 6.5, 311 K)	Fslow, slow fraction ([1]; water, pH 7.0, 291 K)	Fvs, very slow fraction ([1]; water, pH 7.0, 291 K)	krap, rapid desorption rate constant ([1]; water, pH 7.0, 291 K)	kslow, slow desorption rate constant ([1]; water, pH 7.0, 291 K)	kvs, very slow desorption rate constant ([1]; water, pH 7.0, 291 K)	Cytotoxicity (proliferation reduction), MCF-7 [2, 8]	Cytotoxicity (proliferation reduction), MCF-7 [2, 9]	HI, hysteresis index ([3]; warm-I)	kFd, Freundlich constant for desorption ([3]; warm-I (Table 2))	n, surface heterogeneity constant (desorption) ([3]; warm-I (Table 2))	other results
CC(C)(c1ccc(O)cc1)c1ccc(O)cc1 [BPA, bisphenol A]	0.395±0.003	0.043±0.005	0.809±0.302 10^-2 h^-1	10.90±0.407 10^-4 h^-1	9.442±0.716 10^-5 h^-1	0.303±0.046	0.019±0.003	2.163±0.456 10^-2 h^-1	11.40±0.898 10^-4 h^-1	9.069±0.647 10^-5 h^-1	0.284±0.004	0.076±0.004	0.746±0.206 10^-2 h^-1	5.979±0.555 10^-4 h^-1	6.997±0.788 10^-5 h^-1	21.75%	12.36%	<0	0.398 mg^−1/n·L^−1/n·g^−1	1.218	IC50 ([2]; Homo sapiens, MCF7, 72 h, read-out: IC50 to MCF-7): 36.9 µM and 8.42 µg/mL; HI, hysteresis index ([3]; water): 0.289; kFd, Freundlich constant for desorption ([3]; water (Table 2)): 1.033 mg^−1/n·L^−1/n·g^−1; n, surface heterogeneity constant (desorption) ([3]; water (Table 2)): 1.512; IC50 ([4]; read-out: IC50 to L8824): 16.2 µM and 3.7 µg/mL; Cytotoxicity (proliferation reduction), L8824 [4, 8]: 29.75%; Cytotoxicity (proliferation reduction), L8824 [4, 9]: 20.08%; log Dow [5]: 3.32; amount of bisphenol adsorbed on the PVC [6]: 0.19 mg/g; kFa, Freundlich constant for adsorption [7]: 0.801 mg^−1/n·L^−1/n·g^−1; n, surface heterogeneity constant (adsorption) [7]: 1.21
Oc1ccc(C(c2ccc(O)cc2)(C(F)(F)F)C(F)(F)F)cc1 [BPAF, bisphenol AF]	0.409±0.002	0.003±0.001	1.007±0.318 10^-2 h^-1	9.957±0.755 10^-4 h^-1	<0.01 10^-5 h^-1	0.315±0.007	<0.001	2.609±0.521 10^-2 h^-1	13.80±2.684 10^-4 h^-1	<0.01 10^-5 h^-1	0.272±0.010	0.068±0.002	0.794±0.230 10^-2 h^-1	5.983±0.498 10^-4 h^-1	6.314±0.606 10^-5 h^-1	36.87%	24.19%	<0	0.465 mg^−1/n·L^−1/n·g^−1	1.154	IC50 ([2]; Homo sapiens, MCF7, 72 h, read-out: IC50 to MCF-7, 72 h exposure, 311 K, MTT): 2.65 ± 1.34 µg/mL; IC50 ([2]; read-out: IC50 to MCF-7, 72 h exposure, 311 K, MTT): 7.87 ± 3.98 µM; HI, hysteresis index ([3]; water): 0.326; kFd, Freundlich constant for desorption ([3]; water (Table 2)): 1.933 mg^−1/n·L^−1/n·g^−1; n, surface heterogeneity constant (desorption) ([3]; water (Table 2)): 1.155; IC50 ([4]; read-out: IC50 to L8824, 72 h exposure, 291 K, MTT): 1.15 ± 0.18 µg/mL (≈ 3.42 µM); Cytotoxicity (proliferation reduction), L8824 [4, 8]: 46.31%; Cytotoxicity (proliferation reduction), L8824 [4, 9]: 32.70%; amount of bisphenol adsorbed on the PVC [6]: 0.24 mg/g; kFa, Freundlich constant for adsorption [7]: 1.458 mg^−1/n·L^−1/n·g^−1; n, surface heterogeneity constant (adsorption) [7]: 1.14

— article PMC9488007 (Environmental Science and Ecotechnology, 2020)
